Assay results reported in ChEMBL document CHEMBL1909587, “Design, synthesis and biological study of novel pyrido[2,3-d]pyrimidine as anti-proliferative CDK2 inhibitors” (Eur J Med Chem, 2011).
One block for each compound: values may come before it.

Columns and labels:
[1] = tested on: A-431; assay: Growth inhibition of human A431 cells after 2 days by SRB assay; type: functional; conditions: A-431, 48 h
Procedure, shortened: (§1)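 Cells kept in RPMI 1640 with 10% FBS at 37 °C, 5% CO2; 1000 cells/well plated, compounds added next day at various concentrations for two days. Fixed with 4% formalin, stained with 0.1% sulforhodamine B, dye eluted in 0.1 M Tris/HCl pH 8.0, absorbance at 520 nm. Triplicate, averaged; 0% = treatment-time absorbance, 100% = untreated two-day growth; GI50 = 50% growth inhibition.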

[2] = target: Cyclin-dependent kinase 2/cyclin A (Homo sapiens, UniProt P24941); assay: Inhibition of CDK2/cyclin A expressed in baculovirus infected insect Sf21 cells using [gamma-P32]ATP and histone H1 as substrate after 10 mins by radiometric assay
[3] = tested on: SNU-638; assay: Growth inhibition of human SNU638 cells after 2 days by SRB assay; type: functional; conditions: SNU-638, 48 h; procedure, shortened: as §1
[4] = target: Epidermal growth factor receptor (Homo sapiens, UniProt P00533); assay: Inhibition of human EGFR
Procedure, shortened: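 Kinase activity measured with the C-terminal human EGFR tyrosine kinase domain; IC50 taken as the inhibitor concentration giving 50% inhibition.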

[5] = tested on: HCT116 (Homo sapiens); assay: Growth inhibition of human HCT116 cells after 2 days by SRB assay; conditions: HCT116, 48 h
[6] = Inhibition of CDK4/cyclin D expressed in baculovirus infected insect Sf21 cells using [gamma-P32]ATP and histone H1 as substrate after 10 mins by radiometric assay
Procedure, shortened: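 20 µL reactions in 50 mM Tris-HCl with 10 µM ATP, 0.2 µCi [γ-32P]ATP, 10 mM MgCl2, 5 mM DTT, 4 µg histone H1 substrate; 10 min with inhibitor, stopped with 30% phosphoric acid. Spotted on P81 paper, washed five times in 10 mM Tris-HCl pH 8.0/0.1 M NaCl, radioactivity imaged; IC50 = concentration giving 50% inhibition.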

Sequence of Epidermal growth factor receptor (P00533 whole entry, the tested form may be a part): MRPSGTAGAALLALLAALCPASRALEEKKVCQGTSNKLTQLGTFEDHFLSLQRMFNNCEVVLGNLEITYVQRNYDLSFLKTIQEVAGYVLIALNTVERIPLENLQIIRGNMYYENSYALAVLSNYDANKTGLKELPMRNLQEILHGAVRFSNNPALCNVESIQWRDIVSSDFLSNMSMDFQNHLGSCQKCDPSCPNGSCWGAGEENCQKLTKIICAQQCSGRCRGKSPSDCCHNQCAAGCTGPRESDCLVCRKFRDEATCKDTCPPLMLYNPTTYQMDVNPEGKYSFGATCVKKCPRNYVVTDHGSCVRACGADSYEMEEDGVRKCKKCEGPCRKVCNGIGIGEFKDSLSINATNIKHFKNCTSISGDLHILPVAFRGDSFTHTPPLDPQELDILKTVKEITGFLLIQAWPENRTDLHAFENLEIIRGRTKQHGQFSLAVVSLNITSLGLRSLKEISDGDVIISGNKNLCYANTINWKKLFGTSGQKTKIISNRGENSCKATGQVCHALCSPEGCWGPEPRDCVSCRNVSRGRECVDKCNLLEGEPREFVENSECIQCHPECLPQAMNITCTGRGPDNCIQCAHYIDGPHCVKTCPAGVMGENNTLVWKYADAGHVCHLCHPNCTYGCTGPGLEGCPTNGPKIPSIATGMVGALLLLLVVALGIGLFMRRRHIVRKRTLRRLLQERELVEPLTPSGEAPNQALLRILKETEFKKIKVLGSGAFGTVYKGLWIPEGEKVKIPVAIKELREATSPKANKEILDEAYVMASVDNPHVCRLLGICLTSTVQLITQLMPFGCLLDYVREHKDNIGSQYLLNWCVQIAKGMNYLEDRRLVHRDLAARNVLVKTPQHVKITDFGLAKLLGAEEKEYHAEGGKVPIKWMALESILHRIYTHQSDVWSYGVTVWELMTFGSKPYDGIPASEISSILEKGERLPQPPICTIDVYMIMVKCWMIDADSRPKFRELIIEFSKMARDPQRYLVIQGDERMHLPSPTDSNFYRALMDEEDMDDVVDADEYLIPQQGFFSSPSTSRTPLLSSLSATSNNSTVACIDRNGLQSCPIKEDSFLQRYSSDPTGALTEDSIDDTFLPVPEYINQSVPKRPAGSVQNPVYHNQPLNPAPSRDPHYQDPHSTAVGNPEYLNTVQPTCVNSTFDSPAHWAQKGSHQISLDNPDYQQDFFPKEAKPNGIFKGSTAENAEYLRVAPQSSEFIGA

Structure (SMILES): N#Cc1cc2c(N)ncnc2nc1NCCO
GI50 [1]: 26.6 µM
IC50 [2]: 29.5 µM
GI50 [3]: 20.8 µM
IC50 [4]: 93.3 µM
GI50 [5]: 4.5 µM
IC50 [6]: > 200 µM

Structure (SMILES): Nc1scc2c1c(NCCO)nc1ncnc(N)c12
GI50 [1]: 54.3 µM
IC50 [2]: 0.5 µM
GI50 [3]: 18.3 µM
IC50 [4]: > 100 µM
GI50 [5]: 6.46 µM
IC50 [6]: 29 µM

Structure (SMILES): Cc1c(C#N)c(NCCO)nc2nc(NCCO)nc(N)c12
GI50 [1]: 31.9 µM
IC50 [2]: 3.8 µM
GI50 [3]: 18.2 µM
IC50 [4]: 47.9 µM
GI50 [5]: 20.1 µM
IC50 [6]: 10 µM

Structure (SMILES): N#Cc1cc2c(N)nc(NCCO)nc2nc1Nc1ccc(S(N)(=O)=O)cc1
GI50 [1]: 36.3 µM
IC50 [2]: 0.9 µM
GI50 [3]: 35.8 µM
IC50 [4]: > 100 µM
GI50 [5]: 48.2 µM
IC50 [6]: 120 µM

Structure (SMILES): Cc1c(C#N)c(Nc2ccc(S(N)(=O)=O)cc2)nc2nc(NCCO)nc(N)c12
GI50 [1]: > 100 µM
IC50 [2]: 3.1 µM
GI50 [3]: 17.1 µM
IC50 [4]: > 100 µM
GI50 [5]: 38.2 µM
IC50 [6]: 95 µM

Structure (SMILES): Nc1scc2c1c(Nc1ccc(S(N)(=O)=O)cc1)nc1nc(NCCO)nc(N)c12
GI50 [1]: 21.9 µM
IC50 [2]: 8.1 µM
GI50 [3]: 26.1 µM
IC50 [4]: > 100 µM
GI50 [5]: 47.7 µM
IC50 [6]: 44 µM

Structure (SMILES): Cn1cnc2c(NCc3ccccc3)nc(NCCO)nc21 [OLOMOUCINE]
GI50 [1]: 16.6 µM
GI50 [3]: 16.6 µM
GI50 [5]: 12.1 µM
IC50 [6]: 45 µM

Structure (SMILES): CC[C@H](CO)Nc1nc(NCc2ccccc2)c2ncn(C(C)C)c2n1 [SELICICLIB]
IC50 [6]: 15 µM

Further lines, with some results ahead:

GI50 [1]: 5.06 µM
IC50 [2]: 29.5 µM
GI50 [3]: 2.58 µM
IC50 [4]: > 100 µM
GI50 [5]: 4.1 µM
Structure (SMILES): Cc1c(C#N)c(NCCO)nc2ncnc(N)c12
IC50 [6]: 36 µM

GI50 [1]: 7.8 µM
IC50 [2]: 0.3 µM
GI50 [3]: 7.57 µM
IC50 [4]: > 100 µM
GI50 [5]: 19.3 µM
Structure (SMILES): N#Cc1cc2c(N)ncnc2nc1Nc1ccc(S(N)(=O)=O)cc1
IC50 [6]: 13 µM

GI50 [1]: 2.94 µM
IC50 [2]: 10 µM
GI50 [3]: 6.2 µM
IC50 [4]: > 100 µM
GI50 [5]: 16.6 µM
Structure (SMILES): Cc1c(C#N)c(Nc2ccc(S(N)(=O)=O)cc2)nc2ncnc(N)c12
IC50 [6]: 16 µM

GI50 [1]: 3.94 µM
IC50 [2]: 36.3 µM
GI50 [3]: 2.56 µM
IC50 [4]: 29.5 µM
GI50 [5]: 8.89 µM
Structure (SMILES): Nc1scc2c1c(Nc1ccc(S(N)(=O)=O)cc1)nc1ncnc(N)c12
IC50 [6]: > 120 µM

GI50 [1]: 6.25 µM
IC50 [2]: 6.3 µM
GI50 [3]: 7.95 µM
IC50 [4]: > 100 µM
GI50 [5]: 10.9 µM
Structure (SMILES): N#Cc1cc2c(N)nc(NCCO)nc2nc1NCCO
IC50 [6]: 28 µM

GI50 [1]: 4.6 µM
IC50 [2]: 0.09 µM
GI50 [3]: 2.57 µM
IC50 [4]: 66.1 µM
GI50 [5]: 11.4 µM
Structure (SMILES): Nc1scc2c1c(NCCO)nc1nc(NCCO)nc(N)c12
IC50 [6]: > 48 µM

GI50 [1]: 0.18 µM
GI50 [5]: 0.13 µM
Structure (SMILES): COc1cccc2c1C(=O)c1c(O)c3c(c(O)c1C2=O)C[C@@](O)(C(=O)CO)C[C@@H]3O[C@H]1C[C@H](N)[C@H](O)[C@H](C)O1 [DOXORUBICIN]
